According to article PMC6959537 (Bioorganic & medicinal chemistry, 2015):
Entries after “also recorded” stand apart in the source; their conditions may differ. Like-named read-outs stand apart in the source and are kept apart here.

Legend:
human TRPV1 = human TRPV1 (Homo sapiens, UniProt Q8NER1); assay: hTRPV1 antagonism, inhibition of activation by capsaicin; format: cell-based
body temperature = assay: Body temperature study; format: in vivo, mouse; settings: at the given doses, oral
[1] = test system: capsaicin-induced hypothermia; assay: Inhibition of capsaicin-induced hypothermia after oral administration; parameters: species or system mouse; settings: in vivo
[2] = test system: CCI-induced cold allodynia; assay: CCI-induced cold allodynia; format: in vivo; settings: mouse, Bennett model, oral, 10 mg/kg
Method in brief: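 Mice with chronic constriction injury (Bennett model) received test compound orally. Cold allodynia was then scored and expressed as % maximal possible effect. Groups were n = 10, reported as mean ± SEM, and compared with vehicle (p < 0.05).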

[3] = capsaicin 100 nM, FLIPR, hTRPV1 expressed in CHO cells

Chain of human TRPV1 (Q8NER1 whole entry): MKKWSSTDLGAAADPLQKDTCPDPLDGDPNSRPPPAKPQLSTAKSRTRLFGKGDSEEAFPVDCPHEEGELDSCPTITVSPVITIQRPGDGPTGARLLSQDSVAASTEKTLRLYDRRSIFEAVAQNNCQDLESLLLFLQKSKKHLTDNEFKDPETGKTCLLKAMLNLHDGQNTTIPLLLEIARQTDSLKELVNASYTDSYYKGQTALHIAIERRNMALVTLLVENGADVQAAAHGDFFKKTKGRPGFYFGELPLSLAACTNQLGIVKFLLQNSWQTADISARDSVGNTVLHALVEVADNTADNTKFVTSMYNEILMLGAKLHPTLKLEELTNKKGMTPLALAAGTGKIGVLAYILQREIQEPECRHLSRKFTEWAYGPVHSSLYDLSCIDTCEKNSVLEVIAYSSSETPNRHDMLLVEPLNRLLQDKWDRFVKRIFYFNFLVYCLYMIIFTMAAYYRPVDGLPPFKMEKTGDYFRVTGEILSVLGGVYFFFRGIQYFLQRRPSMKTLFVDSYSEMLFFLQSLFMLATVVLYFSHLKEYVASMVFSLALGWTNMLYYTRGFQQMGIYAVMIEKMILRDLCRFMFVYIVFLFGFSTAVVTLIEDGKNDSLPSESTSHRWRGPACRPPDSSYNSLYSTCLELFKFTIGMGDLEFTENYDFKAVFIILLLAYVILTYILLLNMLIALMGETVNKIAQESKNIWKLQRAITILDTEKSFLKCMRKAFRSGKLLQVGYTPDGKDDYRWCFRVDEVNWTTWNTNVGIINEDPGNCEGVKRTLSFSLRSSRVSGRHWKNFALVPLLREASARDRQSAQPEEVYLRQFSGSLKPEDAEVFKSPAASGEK

## 2-(2-Fluoro-4-(methylsulfonamido)phenyl)-N-(2-(4-(4-fluorobenzyl)piperidin-1-yl)-4-(trifluoromethyl)benzyl)propanamide [Compound 20]
Human TRPV1; read-out: Ki (CAP), capsaicin 100 nM, FLIPR, hTRPV1 expressed in CHO cells
  Ki: 0.4 nM

## 2-(3-Fluoro-4-(methylsulfonamido)phenyl)-N-(2-cyclopentylthio-4-(trifluoromethyl)-benzyl)propanamide [Compound 49]
Human TRPV1; [3]
  hTRPV1 antagonism in words: moderate antagonism

## CC(C(=O)NCc1ccc(C(F)(F)F)cc1N1CCOCC1)c1ccc(NS(C)(=O)=O)c(F)c1 (centres unmarked) [Compound 27, 2-(3-Fluoro-4-methanesulfonylamino-phenyl)-N-(2-morpholin-4-yl-4-trifluoromethyl-benzyl)-propionamide]
Human TRPV1; capsaicin antagonism, versus compound 10
  fold less potent than the corresponding piperidine surrogate (10): ca. 4 fold

## CCCCCCOc1cc(C(F)(F)F)ccc1CNC(=O)C(C)c1ccc(NS(C)(=O)=O)c(F)c1 (centres unmarked) [Compound 31, 2-(3-Fluoro-4-(methylsulfonamido)phenyl)-N-(2-(hexyloxy)-4(trifluoromethyl)benzyl)propanamide]
Human TRPV1
  Ki: 0.7 to 0.8 nM

## CC(C(=O)NCc1ccc(C(F)(F)F)cc1SCCCO)c1ccc(NS(C)(=O)=O)c(F)c1 (centres unmarked) [Compound 42, 2-(3-Fluoro-4-(methylsulfonamido)phenyl)-N-(2-((3-hydroxypropyl)thio)-4-(trifluoro-methyl)benzyl)propanamide]
Human TRPV1; [3]
  hTRPV1 antagonism in words: loss of activity

## CC(C(=O)NCc1ccc(C(F)(F)F)cc1SC1CCCC1)c1ccc(NS(C)(=O)=O)c(F)c1 (centres unmarked) [Compound 43, 2-(3-Fluoro-4-(methylsulfonamido)phenyl)-N-(2-cyclopentylthio-4-(trifluoromethyl)-benzyl)propanamide]
Body temperature
  Hyperthermia / body temperature effect of compound alone: without hyperthermia; also recorded: did not show any hyperthermia; also recorded: thermoneutral
[1]
  Effect on capsaicin-induced hypothermia in words: blocked capsaicin-induced hypothermia

## C[C@H](C(=O)NCc1ccc(C(F)(F)F)cc1SC1CCCCC1)c1ccc(NS(C)(=O)=O)c(F)c1 [Compound 44S]
Body temperature
  Hyperthermia / body temperature effect of compound alone: without hyperthermia; also recorded: did not show any hyperthermia; also recorded: thermoneutral
[2]
  max antiallodynic efficacy in cold allodynia, MPE: 57 % MPE
[1]
  Effect on capsaicin-induced hypothermia in words: blocked capsaicin-induced hypothermia

## CC(C(=O)NCc1ccc(C(F)(F)F)cc1F)c1ccc(NS(C)(=O)=O)c(F)c1 (centres unmarked) [Compound 50, 2-(3-Fluoro-4-methanesulfonylamino-phenyl)-N-(2-fluoro-4-trlfluoromethyl-benzyl)-propioamide]
Human TRPV1; [3]
  hTRPV1 antagonism in words: weak antagonists

## CC(C(=O)NCc1ccc(C(F)(F)F)cc1Cl)c1ccc(NS(C)(=O)=O)c(F)c1 (centres unmarked) [Compound 51, 2-(3-Fluoro-4-methanesulfonylamino-phenyl)-N-(2-chloro-4-trifluoromethyl-benzyl)-propionamide]
Human TRPV1; [3]
  hTRPV1 antagonism in words: good antagonism

## CC(C(=O)NCc1ccc(C(F)(F)F)cc1[N+](=O)[O-])c1ccc(NS(C)(=O)=O)c(F)c1 (centres unmarked) [Compound 52, 2-(3-Fluoro-4-methanesulfonylamino-phenyl)-N-(2-nitro-4-trifluoromethyl-benzyl)-propionamide]
Human TRPV1; [3]
  hTRPV1 antagonism in words: weak antagonists

## CC(C(=O)NCc1ccc(C(F)(F)F)cc1-c1cccnc1)c1ccc(NS(C)(=O)=O)c(F)c1 (centres unmarked) [Compound 62, 2-(3-Fluoro-4-methanesulfonylamino-phenyl)-N-(2-pyridin-3-yl-4-trifluoromethylbe-nzyl)-propionamide]
Human TRPV1; [3]
  hTRPV1 antagonism in words: weak antagonist
